Screening data deposited in PubChem by several laboratories.
Most compounds without a hit are left out; they make up all but 3.8% or so of the library.
RGS4 block = inhibitors of human RGS4; P49798; HEK293 M3R/RGS4 inducible, Fluo-4 calcium flux; stronger effect = higher value; triggered by carbachol at its EC20; B-score at 10 µM; 310,000 compounds, 0.45% hits;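 active = B-score, a plate-corrected calcium signal, over three deviations above library mean, with baseline fluorescence within five deviations of library mean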;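 note: RGS4 expression induced by doxycycline in cells with stable M3 receptor; B-score is computed from the integrated fluorescence ratio over baseline after carbachol; higher B-score means a larger calcium signal and so more RGS4 inhibition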
Target sequence (P49798 whole entry, looked up): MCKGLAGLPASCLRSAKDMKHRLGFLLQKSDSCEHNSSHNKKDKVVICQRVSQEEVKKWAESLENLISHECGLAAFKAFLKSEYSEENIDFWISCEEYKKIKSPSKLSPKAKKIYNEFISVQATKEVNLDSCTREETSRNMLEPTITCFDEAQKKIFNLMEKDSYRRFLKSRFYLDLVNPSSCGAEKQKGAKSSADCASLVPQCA
RGS4 pot = potentiators or activators of RGS4; HEK293 M3R/inducible RGS4, carbachol calcium flux Fluo4; stronger effect = lower value; B-score at 10 µM; 310,000 compounds, 0.92% hits; AID 463111;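 active = B-score of the integrated calcium signal more than 4 SD below the library mean, with starting fluorescence not abnormally high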;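 note: negative B-score means reduced calcium response which marks RGS4 activation or potentiation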
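Assay system: HEK293 FlpIn-TREx cells, stable M3R, doxycycline-inducible RGS4 / Probe or stimulus: carbachol, ECmax concentration / Times: overnight RGS4 induction, 30 min dye load 37 °C, 20 min compound RT / Signal: kinetic calcium fluorescence imaging with Fluo4-AM dye, 2 µM / Measure: Agonist-evoked peak-minus-minimum fluorescence over baseline, integrated ratio, B score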
MrgX1 allo act = human MrgX1 positive allosteric modulation, primary screen; AID 588675; 310,000 compounds, 0.63% hits; MrgX1-HEK293, Fluo-4 calcium flux, FDSS; stronger effect = higher value; B-score at 10 µM; Q96LB2;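 active = plate-corrected calcium response at least 3 library SD above typical, normal starting fluorescence, not activating the receptor alone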;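 note: compound read alongside a low EC10 to EC30 dose of BAM8-22 agonist; peak minus trough fluorescence over baseline measured at the second addition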
Target sequence (Q96LB2 whole entry, looked up): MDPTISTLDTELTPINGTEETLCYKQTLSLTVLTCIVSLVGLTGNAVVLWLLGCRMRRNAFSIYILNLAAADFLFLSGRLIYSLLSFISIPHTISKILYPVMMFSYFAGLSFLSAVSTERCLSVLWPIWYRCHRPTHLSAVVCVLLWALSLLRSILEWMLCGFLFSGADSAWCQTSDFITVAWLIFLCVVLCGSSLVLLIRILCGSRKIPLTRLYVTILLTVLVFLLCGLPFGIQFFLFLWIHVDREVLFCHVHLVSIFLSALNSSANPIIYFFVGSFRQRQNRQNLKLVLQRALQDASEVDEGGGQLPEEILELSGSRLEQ
Lipid droplet = modulators of hepatic lipid droplet formation. AML12 mouse hepatocytes, oleate lipid droplets, BODIPY imaging. inhibition, % at 6.5 µM. 240,000 compounds, 0.4% hits. AID 1656;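 active = lipid droplet intensity inhibited by at least 50%, with more than 500 cells counted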
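Assay system: AML12 mouse liver cells | Compound dosing: One dose, 6.5 µM compound | Read-out basis: Droplet intensity reduction, % inhibition | Measured by: Fluorescence imaging, 20x objective, two fields per well | Schedule: Overnight treatment with compound plus oleate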
MrgX1 agonist = human MrgX1 receptor agonism, primary screen; Q96LB2; MrgX1-HEK293 cells, Fluo-4 calcium fluorescence, agonist mode; stronger effect = higher value; B-score at 10 µM; 310,000 compounds, 0.44% hits;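 active = calcium response B-score plate-corrected fluorescence ratio at least 3 library SD, with starting fluorescence B-score inside 5 SD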
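Test system: Stable human MrgX1 HEK293 cell line | Schedule: Overnight plating before 1 h dye loading | Read-out basis: Baseline-normalised fluorescence change ratio, B-scored | Detection: Kinetic calcium dye fluorescence, Fluo-4 NW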
MrgX1 antagonist = blocks BAM8-22 activation of human MrgX1 receptor. B-score at 10 µM. Q96LB2. 310,000 compounds, 1.3% hits. MRGX1-HEK293 calcium flux, Fluo-4, BAM8-22 antagonism; stronger effect = lower value. AID 588676;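 active = calcium-response B-score plate-corrected more than 3 library SD below zero, starting fluorescence within 5 deviations, no agonist response on first addition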;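 note: peak minus trough fluorescence over baseline after final BAM8-22 challenge near maximal dose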
The depositor's hits bear a star.

Screening Cc1ccc(-n2c(C)cc(C(=O)CSc3nnnn3C)c2C)cc1 returned RGS4 block inactive, RGS4 pot inactive, MrgX1 allo act inactive, Lipid droplet 1, MrgX1 agonist inactive and MrgX1 antagonist inactive.
Screening Cc1ccc(-n2c(SCC(=O)N/N=C/c3c(C)nn(-c4ccccc4)c3C)nc3ccccc3c2=O)cc1 returned RGS4 block inactive, RGS4 pot inactive, MrgX1 allo act inactive, Lipid droplet -43, MrgX1 agonist inactive and MrgX1 antagonist -6.4*.
COC(=O)c1cc(NS(=O)(=O)c2ccc(Cl)c(N3C(=O)c4ccc(C(=O)O)cc4C3=O)c2)cc(C(=O)OC)c1 was read as RGS4 block inactive, RGS4 pot inactive, MrgX1 allo act 9.9*, Lipid droplet -24, MrgX1 agonist inactive and MrgX1 antagonist inactive.
`Cn1c2c(c(=O)[nH]c1=O)C(c1cccc(O)c1)C1=C(N2)c2ccccc2C1=O` (configuration not stated) gave Lipid droplet -11.
Screening O=C(N/N=C/c1cc([N+](=O)[O-])ccc1Cl)c1cc(-c2ccccc2)nc2ccccc12 returned RGS4 block inactive, RGS4 pot inactive, MrgX1 allo act inactive, Lipid droplet -1, MrgX1 agonist inactive and MrgX1 antagonist inactive.
For COc1ccc(NC(=O)CO/N=C2/CCCc3nonc32)c(OC)c1 the results were RGS4 block inactive, RGS4 pot inactive, MrgX1 allo act inactive, Lipid droplet 3, MrgX1 agonist inactive and MrgX1 antagonist -5.5*.
Screening O=C(N/N=C/c1sc2ccccc2c1O)c1cccc2ccccc12 returned RGS4 block inactive, RGS4 pot inactive, MrgX1 allo act inactive, Lipid droplet -14, MrgX1 agonist inactive and MrgX1 antagonist -4.8*.
`Cc1ccc2[nH]c(=O)c(CN(CCCN(C)C)C(=S)NCCc3ccccc3)cc2c1` gave RGS4 block inactive, RGS4 pot inactive, MrgX1 allo act inactive, Lipid droplet 4, MrgX1 agonist inactive and MrgX1 antagonist inactive.
`COc1ccc(CCN=CC2=C(O)CCCC2=O)cc1OC` gave RGS4 block inactive, RGS4 pot inactive, MrgX1 allo act inactive, MrgX1 agonist inactive and MrgX1 antagonist inactive.
`Cc1cc(C)c2nc(-c3ccncc3)cc(C(=O)N3CCN(Cc4ccccc4Cl)CC3)c2c1` gave RGS4 block inactive, RGS4 pot -7.4*, MrgX1 allo act inactive, Lipid droplet 8, MrgX1 agonist inactive and MrgX1 antagonist inactive.
O=C(Cc1ccccc1)NNC(=S)NC(=O)c1cccs1 was read as RGS4 block inactive, RGS4 pot inactive, MrgX1 allo act inactive, Lipid droplet -4, MrgX1 agonist 60* and MrgX1 antagonist inactive.
Screening COc1ccc(N/C(C)=C/C(=O)c2ccccc2)cc1 returned RGS4 block inactive, RGS4 pot inactive, MrgX1 allo act inactive, Lipid droplet 7, MrgX1 agonist inactive and MrgX1 antagonist inactive.
Screening Cc1ccc(-c2nc3ncccn3c2Nc2ccccc2C)o1 returned RGS4 block inactive, RGS4 pot inactive, MrgX1 allo act inactive, Lipid droplet 2, MrgX1 agonist inactive and MrgX1 antagonist inactive.
`COC(=O)c1sc(NC(=S)NNC(=O)c2c(Br)c(C)nn2C)c(C(=O)OC)c1C` gave RGS4 block inactive, RGS4 pot inactive, MrgX1 allo act inactive, Lipid droplet -4, MrgX1 agonist inactive and MrgX1 antagonist -5.1*.
CCN(CC)S(=O)(=O)c1ccc(N2CCN(S(=O)(=O)c3ccccc3C#N)CC2)nc1 was read as MrgX1 allo act inactive, Lipid droplet -8, MrgX1 agonist inactive and MrgX1 antagonist -5*.
`CC(Cc1n[nH]c(=S)n1N)c1ccccc1` (configuration not stated) gave RGS4 block inactive, RGS4 pot inactive, MrgX1 allo act inactive, Lipid droplet 3, MrgX1 agonist inactive and MrgX1 antagonist inactive.
For CC[n+]1c(/C=C/C=C/N(C(C)=O)c2ccccc2)sc2cc(OC)ccc21 the results were MrgX1 allo act inactive, Lipid droplet -107, MrgX1 agonist inactive and MrgX1 antagonist inactive.
O=C(CN1CCCCC1)N1N=C(c2cccs2)CC1c1cccs1 (configuration not stated) was read as RGS4 block inactive, RGS4 pot -8*, MrgX1 allo act inactive, Lipid droplet -3, MrgX1 agonist inactive and MrgX1 antagonist inactive.
Screening CSc1ncccc1C(=O)N(C)CC(=O)Nc1cccc(F)c1 returned RGS4 block inactive, RGS4 pot inactive, MrgX1 allo act inactive, Lipid droplet -4, MrgX1 agonist inactive and MrgX1 antagonist inactive.
O=C1COc2ccc(S(=O)(=O)NCCc3ccccc3)cc2N1 was read as RGS4 block inactive, RGS4 pot inactive, MrgX1 allo act inactive, Lipid droplet 8, MrgX1 agonist inactive and MrgX1 antagonist inactive.
`Cc1sc(-n2c(C)cc(/C=C3\SC(=S)NC3=O)c2C)c(C#N)c1C` gave RGS4 block inactive, RGS4 pot -11*, MrgX1 allo act inactive, Lipid droplet -8, MrgX1 agonist inactive and MrgX1 antagonist -7.4*.
`CCOC(=O)N1CCN(S(=O)(=O)c2cc([N+](=O)[O-])c(C)cc2C)CC1` gave RGS4 block inactive, RGS4 pot inactive, MrgX1 allo act inactive, Lipid droplet -3, MrgX1 agonist inactive and MrgX1 antagonist inactive.
CCCC(=O)Nc1ccc(Cl)c(NC(=S)NC(=O)c2ccco2)c1 was read as RGS4 block inactive, RGS4 pot inactive, MrgX1 allo act inactive, Lipid droplet -2, MrgX1 agonist inactive and MrgX1 antagonist inactive.
Screening CCOC(=O)c1[nH]c2cc(OC)c(OC)cc2c1NC(=O)C(C)N1CCN(Cc2ccccc2)CC1 (configuration not stated) returned RGS4 block inactive, RGS4 pot -8.7*, MrgX1 allo act inactive, MrgX1 agonist inactive and MrgX1 antagonist inactive.
For CCO[C@@H]1OC(C(=O)N2CCN(Cc3ccc4c(c3)OCO4)CC2)=C[C@H](c2coc3ccccc3c2=O)[C@H]1CCCO the results were RGS4 block inactive, RGS4 pot inactive, MrgX1 allo act inactive, Lipid droplet 1, MrgX1 agonist inactive and MrgX1 antagonist -5.1*.
`Cc1sc2ncnc(N3CCC(C(=O)NNC(=O)COc4ccccc4Cl)CC3)c2c1C` gave RGS4 block inactive, RGS4 pot -8*, MrgX1 allo act inactive, MrgX1 agonist inactive and MrgX1 antagonist -7*.
